Data: paper PMC10870114 (Clinical Cancer Research, 2023)

Legend:
[1] = Plasma pharmacokinetics on fraction day; assay type: in vivo, human
[2] = tested on: locally advanced rectal cancer; experiment: Disease-free survival, recurrence and progression events; assay type: in vivo, human
Summary of the method: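 They also received capecitabine 825 mg/m2 twice daily and RT 50–50.4 Gy in 25 or 28 fractions, 5 days/week, for 5–5.5 weeks. DFS was estimated by Kaplan–Meier with two-sided 95% CI.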

DNA-PK = DNA-PK (Homo sapiens, UniProt P78527); experiment: pDNA-PK/tDNA-PK ratio in bleomycin-stimulated PBMCs, pre- and post-dosing; settings: PBMCs stimulated with bleomycin ex vivo; evidence of target engagement
[3] = tested on: locally advanced rectal cancer; experiment: Neoadjuvant rectal; assay type: in vivo, human; settings: for NAR score, median: patients who underwent surgery
Summary of the method: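 Patients without clinical complete response were to have surgery 9.5±2 weeks after CRT completion. On the resected tissue, tumour regression was graded by the modified Ryan scheme, from 0 (complete response) to 3 (poor or no response). The NAR score was calculated only for operated patients, with lower scores denoting better prognosis.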

[4] = tested on: patients with locally advanced head and neck cancer; settings: NCT02516813; cited from earlier work
[5] = tested on: patients with locally advanced rectal cancer; experiment: Treatment-emergent adverse events; assay type: in vivo, human
[6] = tested on: patients with advanced solid tumors; settings: cited from earlier work
[7] = Overall, peposertib 50-250 mg + RT + capecitabine, n = 19
[8] = peposertib 50 mg + RT + capecitabine, n = 1
[9] = peposertib 100 mg + RT + capecitabine, n = 6
[10] = peposertib 150 mg + RT + capecitabine, n = 6
[11] = peposertib 250 mg + RT + capecitabine, n = 6

Compound: COc1ccc([C@@H](O)c2cc(-c3ncnc4cc(N5CCOCC5)ccc34)c(F)cc2Cl)nn1 [Peposertib]
- Dose proportionality of exposure ([1]; across all dose levels after single and multiple dosing): dose proportional
- half-life ([1]; human, plasma, oral, Mean terminal half-life, all dosing groups, independent of the dose level): 5 to 6 h
- Accumulation after multiple once-daily dosing ([1]; in vivo): No relevant peposertib accumulation
- Disease-free survival time: Median [2, 7]: 21.2 mo
- Disease-free survival time: Minimum [2, 7]: 0 mo
- Disease-free survival time: Number of events (PD, deaths) [2, 7]: 5 (26.3) n (%)
- Disease-free survival time: maximum [2, 7]: 23.5 mo
- Disease-free survival rate at 18 months ([2]; all cohorts, Kaplan-Meier estimate, 95% CI, 25.9–87.9): 65.9%
- Median DFS ([2]; all cohorts, 95% CI, 18.0–not done): 21.2 months
- Locoregional recurrence within the study period ([2]; nine patients who underwent surgery, follow-up of up to 2 years): none
- Progression events at data cutoff ([2]; three deaths, two progressive disease events): five
- Peposertib dose at which inhibition of DNA-PK autophosphorylation was observed (DNA-PK): ≥ 150 mg
- NAR score, median ([3]; 100-mg dose cohort): 9.4
- NAR score, median ([3]; 150-mg dose cohort): 13.8
- NAR score, median ([3]; 250-mg dose cohort): 15.0
- Patients with a Ryan score of 1 ([3]; one each in the 100-mg and 150-mg cohorts): two patients
- Safety of combination with RT and full doses of cisplatin [4]: could not be safely combined
- Grade 4 TEAE: lymphocyte count decrease ([5]; 100-mg cohort): 1 n
- Grade 4 TEAE: lymphopenia ([5]; 100-mg cohort): 1 n
- Grade 4 TEAE: lymphopenia ([5]; 150-mg cohort): 1 n
- Grade 4 TEAE: enterocolitis ([5]; 250-mg cohort): 1 n
- Grade 4 TEAE: leukopenia and lymphocyte count decrease ([5]; 250-mg cohort): 1 n
- Patients with any Capecitabine-related TEAE [5, 7]: 19 (100) n (%)
- Patients with any Capecitabine-related grade ≥3 TEAE [5, 7]: 10 (53) n (%)
- Patients with any Capecitabine-related grade ≥4 TEAE [5, 7]: 5 (26) n (%)
- Patients with any Capecitabine-related serious TEAE [5, 7]: 5 (26) n (%)
- Patients with any Grade ≥3 TEAE [5, 7]: 14 (74) n (%)
- Patients with any Grade ≥4 TEAE [5, 7]: 5 (26) n (%)
- Patients with any Peposertib-related TEAE [5, 7]: 17 (90) n (%)
- Patients with any Peposertib-related grade ≥ 3TEAE [5, 7]: 13 (68) n (%)
- Patients with any Peposertib-related grade ≥4 TEAE [5, 7]: 5 (26) n (%)
- Patients with any Peposertib-related serious TEAE [5, 7]: 6 (32) n (%)
- Patients with any RT-related TEAE [5, 7]: 19 (100) n (%)
- Patients with any RT-related grade ≥3 TEAE [5, 7]: 9 (47) n (%)
- Patients with any RT-related grade ≥4 TEAE [5, 7]: 4 (21) n (%)
- Patients with any RT-related serious TEAE [5, 7]: 5 (26) n (%)
- Patients with any Serious TEAE [5, 7]: 7 (37) n (%)
- Patients with any TEAE [5, 7]: 19 (100) n (%)
- Patients with any TEAE leading to death [5, 7]: 0 n (%)
- Patients with any TEAE leading to permanent discontinuation of RT [5, 7]: 2 (11) n (%)
- Patients with any TEAE leading to permanent discontinuation of capecitabine [5, 7]: 3 (15.8) n (%)
- Patients with any TEAE leading to permanent discontinuation of peposertib [5, 7]: 4 (21) n (%)
- Patients with any TEAE leading to study discontinuation [5, 7]: 0 n (%)
- Most frequently reported TEAE: fatigue ([5]; across all cohorts, n = 9): 47.4%
- Most frequently reported TEAE: nausea ([5]; across all cohorts, n = 9): 47.4%
- Most frequently reported TEAE: proctitis ([5]; across all cohorts, n = 9): 47.4%
- Most frequently reported TEAE: diarrhea ([5]; across all cohorts, n = 15): 78.9%
- Patients with grade ≥3 TEAE ([5]; all cohorts, 14 of 19 patients): 73.7%
- Grade ≥3 TEAE: diarrhea ([5]; all cohorts, n = 19): 15.8%
- Grade ≥3 TEAE: enterocolitis ([5]; all cohorts, n = 19): 15.8%
- Grade ≥3 TEAE: lymphocyte count decreased ([5]; all cohorts, n = 19): 36.8%
- Grade ≥3 TEAE: lymphopenia ([5]; all cohorts, n = 19): 21.1%
- Patients with any Capecitabine-related TEAE [5, 8]: 1 (100) n (%)
- Patients with any Capecitabine-related grade ≥3 TEAE [5, 8]: 0 (0) n (%)
- Patients with any Capecitabine-related grade ≥4 TEAE [5, 8]: 0 (0) n (%)
- Patients with any Capecitabine-related serious TEAE [5, 8]: 0 n (%)
- Patients with any Grade ≥3 TEAE [5, 8]: 0 (0) n (%)
- Patients with any Grade ≥4 TEAE [5, 8]: 0 (0) n (%)
- Patients with any Peposertib-related TEAE [5, 8]: 1 (100) n (%)
- Patients with any Peposertib-related grade ≥ 3TEAE [5, 8]: 0 (0) n (%)
- Patients with any Peposertib-related grade ≥4 TEAE [5, 8]: 0 (0) n (%)
- Patients with any Peposertib-related serious TEAE [5, 8]: 0 n (%)
- Patients with any RT-related TEAE [5, 8]: 1 (100) n (%)
- Patients with any RT-related grade ≥3 TEAE [5, 8]: 0 (0) n (%)
- Patients with any RT-related grade ≥4 TEAE [5, 8]: 0 (0) n (%)
- Patients with any RT-related serious TEAE [5, 8]: 0 n (%)
- Patients with any Serious TEAE [5, 8]: 0 n (%)
- Patients with any TEAE [5, 8]: 1 (100) n (%)
- Patients with any TEAE leading to death [5, 8]: 0 n (%)
- Patients with any TEAE leading to permanent discontinuation of RT [5, 8]: 0 (0) n (%)
- Patients with any TEAE leading to permanent discontinuation of capecitabine [5, 8]: 0 (0) n (%)
- Patients with any TEAE leading to permanent discontinuation of peposertib [5, 8]: 0 (0) n (%)
- Patients with any TEAE leading to study discontinuation [5, 8]: 0 n (%)
- Patients with any Capecitabine-related TEAE [5, 9]: 6 (100) n (%)
- Patients with any Capecitabine-related grade ≥3 TEAE [5, 9]: 2 (33) n (%)
- Patients with any Capecitabine-related grade ≥4 TEAE [5, 9]: 2 (33) n (%)
- Patients with any Capecitabine-related serious TEAE [5, 9]: 2 (33) n (%)
- Patients with any Grade ≥3 TEAE [5, 9]: 4 (67) n (%)
- Patients with any Grade ≥4 TEAE [5, 9]: 2 (33) n (%)
- Patients with any Peposertib-related TEAE [5, 9]: 5 (83) n (%)
- Patients with any Peposertib-related grade ≥ 3TEAE [5, 9]: 3 (50) n (%)
- Patients with any Peposertib-related grade ≥4 TEAE [5, 9]: 2 (33) n (%)
- Patients with any Peposertib-related serious TEAE [5, 9]: 2 (33) n (%)
- Patients with any RT-related TEAE [5, 9]: 6 (100) n (%)
- Patients with any RT-related grade ≥3 TEAE [5, 9]: 2 (33) n (%)
- Patients with any RT-related grade ≥4 TEAE [5, 9]: 1 (17) n (%)
- Patients with any RT-related serious TEAE [5, 9]: 2 (33) n (%)
- Patients with any Serious TEAE [5, 9]: 3 (50) n (%)
- Patients with any TEAE [5, 9]: 6 (100) n (%)
- Patients with any TEAE leading to death [5, 9]: 0 n (%)
- Patients with any TEAE leading to permanent discontinuation of RT [5, 9]: 0 (0) n (%)
- Patients with any TEAE leading to permanent discontinuation of capecitabine [5, 9]: 0 (0) n (%)
- Patients with any TEAE leading to permanent discontinuation of peposertib [5, 9]: 0 (0) n (%)
- Patients with any TEAE leading to study discontinuation [5, 9]: 0 n (%)
- Patients with any Capecitabine-related TEAE [5, 10]: 6 (100) n (%)
- Patients with any Capecitabine-related grade ≥3 TEAE [5, 10]: 2 (33) n (%)
- Patients with any Capecitabine-related grade ≥4 TEAE [5, 10]: 1 (17) n (%)
- Patients with any Capecitabine-related serious TEAE [5, 10]: 0 n (%)
- Patients with any Grade ≥3 TEAE [5, 10]: 4 (67) n (%)
- Patients with any Grade ≥4 TEAE [5, 10]: 1 (17) n (%)
- Patients with any Peposertib-related TEAE [5, 10]: 5 (83.3) n (%)
- Patients with any Peposertib-related grade ≥ 3TEAE [5, 10]: 4 (67) n (%)
- Patients with any Peposertib-related grade ≥4 TEAE [5, 10]: 1 (17) n (%)
- Patients with any Peposertib-related serious TEAE [5, 10]: 0 n (%)
- Patients with any RT-related TEAE [5, 10]: 6 (100) n (%)
- Patients with any RT-related grade ≥3 TEAE [5, 10]: 2 (33) n (%)
- Patients with any RT-related grade ≥4 TEAE [5, 10]: 1 (17) n (%)
- Patients with any RT-related serious TEAE [5, 10]: 0 n (%)
- Patients with any Serious TEAE [5, 10]: 0 n (%)
- Patients with any TEAE [5, 10]: 6 (100) n (%)
- Patients with any TEAE leading to death [5, 10]: 0 n (%)
- Patients with any TEAE leading to permanent discontinuation of RT [5, 10]: 1 (17) n (%)
- Patients with any TEAE leading to permanent discontinuation of capecitabine [5, 10]: 1 (17) n (%)
- Patients with any TEAE leading to permanent discontinuation of peposertib [5, 10]: 1 (17) n (%)
- Patients with any TEAE leading to study discontinuation [5, 10]: 0 n (%)
- Patients with any Capecitabine-related TEAE [5, 11]: 6 (100) n (%)
- Patients with any Capecitabine-related grade ≥3 TEAE [5, 11]: 6 (100) n (%)
- Patients with any Capecitabine-related grade ≥4 TEAE [5, 11]: 2 (33) n (%)
- Patients with any Capecitabine-related serious TEAE [5, 11]: 3 (50) n (%)
- Patients with any Grade ≥3 TEAE [5, 11]: 6 (100) n (%)
- Patients with any Grade ≥4 TEAE [5, 11]: 2 (33) n (%)
- Patients with any Peposertib-related TEAE [5, 11]: 6 (100) n (%)
- Patients with any Peposertib-related grade ≥ 3TEAE [5, 11]: 6 (100) n (%)
- Patients with any Peposertib-related grade ≥4 TEAE [5, 11]: 2 (33) n (%)
- Patients with any Peposertib-related serious TEAE [5, 11]: 4 (67) n (%)
- Patients with any RT-related TEAE [5, 11]: 6 (100) n (%)
- Patients with any RT-related grade ≥3 TEAE [5, 11]: 5 (83.3) n (%)
- Patients with any RT-related grade ≥4 TEAE [5, 11]: 2 (33) n (%)
- Patients with any RT-related serious TEAE [5, 11]: 3 (50) n (%)
- Patients with any Serious TEAE [5, 11]: 4 (67) n (%)
- Patients with any TEAE [5, 11]: 6 (100) n (%)
- Patients with any TEAE leading to death [5, 11]: 0 n (%)
- Patients with any TEAE leading to permanent discontinuation of RT [5, 11]: 1 (17) n (%)
- Patients with any TEAE leading to permanent discontinuation of capecitabine [5, 11]: 2 (33) n (%)
- Patients with any TEAE leading to permanent discontinuation of peposertib [5, 11]: 3 (50) n (%)
- Patients with any TEAE leading to study discontinuation [5, 11]: 0 n (%)
- Toxicity of peposertib monotherapy [6]: no significant toxicity
- Dose recommended for further evaluation ([6]; monotherapy): 400 mg twice daily
